# UPR XBP1 act – activators of adaptive arm of unfolded protein response (XBP1) | activation, % at 20 µM | AID 463104 | CHO-XBP1 luciferase reporter, IRE1-XBP1 UPR activation, luminescence; percent of tunicamycin response, DMSO as zero | hit rate 0.33% among 330,000;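 active = versus positive control, 20 µM dose yields 30% or more activation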;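 also: 100% = tunicamycin at 10 µg/mL and 0% = DMSO only wells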
#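 Assay system: CHO-XBP1 luciferase reporter cells; Schedule: 6 h treatment, 37 °C; Detection: glow luminescence from Steady-Glo reagent; Benchmarks: high control tunicamycin 10 µg/mL final, low control DMSO vehicle only.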
# CHOP UPR activ – activators of apoptotic arm of unfolded protein response (CHOP). CHO-CHOP luciferase reporter, UPR activation, luminescence; percent of tunicamycin response over DMSO baseline. activation, % at 10 µM. hit rate 0.34% among 330,000;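 active = at 10 µM dose, activation of 40% or more, normalized to positive control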;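 also: 100% = tunicamycin at 10 µg/mL and 0% = DMSO alone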
#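 Material: CHO-CHOP cells, stable luciferase reporter of PERK-eIF2a-CHOP signalling; quantity: 500 reporter cells seeded per well; buffer or medium: F12 medium containing 10% fetal bovine serum; compound: one dose, 10 µM in 0.5% DMSO; incubation: 6 h compound treatment, 37 °C; measured by: Steady-Glo luciferase luminescence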
# TLR9-MyD88 block – TLR9-MyD88 interaction inhibition. inhibition, % at 4.98 µM. AID 504734. hit rate 0.21% among 340,000. CHO BLA complementation TLR9-MyD88, CCF4 FRET ratio. Q9NR96+Q99836;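 active = inhibition above the mean over all tested compounds plus 3 SD, cut at about 21% in these data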;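 also: 0% = DMSO only wells and 100% = clavulanate BLA inhibitor control wells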
# NOD2 RIPK2 PPI – blocks binding of human NOD2 to RIPK2; O43353; CHO BLA complementation NOD2-RIPK2, CCF4 ratio; inhibition, % at 4.98 µM; hit rate 0.38% among 360,000; AID 624267; in the data active = inhibition above about 21%;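 also: 0% = vehicle only and 100% = reference blocker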
# CHOP inhibitor – inhibitors of CHOP induction in ER stress response; CHO-K1 CHOP-promoter luciferase, tunicamycin-induced, 15-18 h; inhibition, % at 10 µM; hit rate 3.8% among 220,000;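 active = compounds that reduced the stress-induced luciferase reporter signal by more than about 70% of percent inhibition, limit read from the data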;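 also: 0% = tunicamycin plus vehicle and 100% = wells without tunicamycin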
# TLR4 MyD88 comp – blocks binding of human TLR4 to MyD88 | hit rate 0.18% among 200,000 | inhibition, % at 8.4 µM | HeLa CL3-4 TLR4/MyD88 BLA complementation, FRET ratio | O00206+Q99836; in the data active = inhibition above about 25%;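 also: 0% = vehicle and 100% = reference inhibitor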
# CHOP UPR conf – confirmation of apoptotic unfolded protein response (CHOP) activators; hit rate 64% among 1,000; AID 463112; activation, % at 10 µM; CHO-CHOP cells, CHOP-luciferase reporter luminescence; percent of tunicamycin response, DMSO as zero; shares compounds with CHOP UPR activ; in the data active = activation above about 33%;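 also: 0% = DMSO wells and 100% = tunicamycin 10 µg/mL wells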
# XBP1 UPR conf – confirmation of adaptive unfolded protein response (XBP1) activators; shares compounds with UPR XBP1 act; hit rate 63% among 1,000; activation, % at 20 µM; CHO-XBP1 IRE1-XBP1 luciferase reporter, luminescence;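 active = reporter signal at least 30% of the positive control's activation in two or more of four replicate wells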;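 also: plate controls were DMSO negative control for no effect and tunicamycin 10 µg/mL positive control for full effect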
# TLR9-MyD88 cf – TLR9-MyD88 interaction inhibition, confirmation | shares compounds with TLR9-MyD88 block | CHO TLR9/MyD88 BLA complementation, CCF4 FRET ratio | inhibition, % at 4.98 µM | hit rate 51% among 680 | AID 540250;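 active = mean inhibition across three repeats above about 21% taken from the earlier screen, limit read from the data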;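 also: blue over green emission ratio reports constitutive TLR9 MyD88 association via BLA complementation; 0% = DMSO vehicle wells and 100% = clavulanate BLA inhibitor wells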
# BLA counter-1 – beta-lactamase reporter inhibition, counter-screen artifact; shares compounds with TLR9-MyD88 block; inhibition, % at 4.98 µM; CHO-BLA cells, CCF4 FRET ratio, BLA reporter; hit rate 7% among 680;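 active = mean inhibition above a 50% cutoff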;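 also: counterscreen of TLR9-MyD88 hits on CMV-driven BLA in CHO-K1 cells; 0% = DMSO alone and 100% = clavulanate blocking BLA; higher means less blue over green ratio so more BLA blockade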
# TLR9 CHO cytotox – counter-screen for TLR9-MyD88 inhibitors: cytotoxicity in CHO cells; shares compounds with TLR9-MyD88 block; luminescence; inhibition, % at 4.98 µM; hit rate 39% among 680; in the data active = inhibition above about 11%
# NOD2-RIPK2 conf – confirmation of human NOD2-RIPK2 interaction inhibitors; shares compounds with NOD2 RIPK2 PPI; CHO cells, NOD2-RIPK2 BLA complementation, CCF4 FRET; inhibition, % at 4.98 µM; hit rate 70% among 1,200; AID 624370;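 active = mean inhibition across replicates above a set limit taken from the earlier primary screen, cut at about 21% in these data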;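 also: 0% = DMSO-only wells and the high end = clavulanate BLA-blocked wells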
# BLA counter-2 – hits BLA reporter in NOD2-RIPK2 inhibitor counterscreen | inhibition, % at 4.98 µM | hit rate 57% among 1,200 | AID 624371 | CHO BLA reporter, CCF4 FRET ratio | shares compounds with NOD2 RIPK2 PPI;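 active = mean inhibition above the low-control mean inhibition plus three low-control SD, cut at about 11% in these data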;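 also: 0% = DMSO only wells and 100% = clavulanate high control wells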
# Active calls of the source: *; · = no result shown. The sample as a whole holds a higher share of hits than the screen did.
SMILES,UPR XBP1 act,CHOP UPR activ,TLR9-MyD88 block,NOD2 RIPK2 PPI,CHOP inhibitor,TLR4 MyD88 comp,others
Cc1ccc(-c2cc(-c3ccc(C)cc3)[n+](-c3ccccc3)c(-c3ccc(C)cc3)c2)cc1,6.6,54.7*,-13.9,3.3,·,·,CHOP UPR conf=69.0*
COc1ccc(C[C@H]2NC[C@H](O)[C@H]2OC(C)=O)cc1,-11.4,-6.9,15.1,26.1*,·,·,NOD2-RIPK2 conf=29.1*;BLA counter-2=1.2
O=C1NCN(c2ccccc2)C12CCN(C(c1cc3ccccc3o1)c1nnnn1-c1ccc3c(c1)OCCO3)CC2 (centres undefined),·,·,·,-2.8,·,·,
CN(C(=O)Cc1ccc(Cl)c(Cl)c1)C(CN1CCCC1)c1cccc(OCC(=O)O)c1 (centres undefined),-2.3,-0.1,23.3*,2.8,-3.9,·,TLR9-MyD88 cf=-2.2;BLA counter-1=-5.8;TLR9 CHO cytotox=2.3
O=C1NC(=S)NC(=O)C1=Cc1ccc(Br)s1,-4.5,71.7*,0.6,2.0,·,·,CHOP UPR conf=118.7*
C1CCC2CCCCC2C1 (centres undefined),-1.5,2.2,-2.5,-2.0,·,·,
C=C1C(=O)OC2CC3(C)OC3C3OC3C3=CC(OC3=O)C12 (centres undefined),·,·,·,43.6*,·,·,NOD2-RIPK2 conf=66.7*;BLA counter-2=18.3*
Nc1ccc2ccc3cccc[n+]3c2c1,5.4,-2.6,25.7*,23.5*,·,·,TLR9-MyD88 cf=9.2;BLA counter-1=10.7;TLR9 CHO cytotox=-1.6;NOD2-RIPK2 conf=31.5*;BLA counter-2=35.7*
CCC(c1nnnn1C1CCCCC1)N1CCC2(CC1)C(=O)NCN2c1ccccc1 (centres undefined),·,·,·,-11.2,·,·,
C=CC1CN2CCC1CC2c1[nH]c2ccccc2c1CCO (centres undefined),-0.1,1.6,8.4,10.0,17.8,-1.5,
CCCCCN1C(=O)c2cc(OC)ccc2[C@@]2(C(=O)OCC)Cc3cc(Cl)ccc3[C@@H]12,·,·,·,45.7*,·,·,NOD2-RIPK2 conf=44.0*;BLA counter-2=-1.9
CC1=C(O)C(=O)C=C2C1=CC=C1C2(C)CCC2(C)C3CC(C)(C(=O)O)CCC3(C)CCC12C (centres undefined),·,·,28.6*,80.9*,·,·,TLR9-MyD88 cf=50.1*;BLA counter-1=8.4;TLR9 CHO cytotox=97.7*;NOD2-RIPK2 conf=80.6*;BLA counter-2=7.5
N=Cc1c(O)n(-c2cccc(Cl)c2)c(=O)[nH]c1=O,-2.3,40.1*,-3.1,2.1,19.2,-3.2,CHOP UPR conf=-1.1
CC(O)C(C)OC(=O)[C@@H]1C[C@@H]2c3cccc4c3c(cn4C(C)C)C[C@H]2N(C)C1 (some centres undefined),·,·,·,·,-0.4,·,
CCOC(=O)[C@]12Cc3cc(OC)ccc3[C@H]1N(C1CCCCC1)C(=O)c1ccccc12,·,·,·,50.4*,·,·,NOD2-RIPK2 conf=61.6*;BLA counter-2=0.0
O=c1[nH]c(=O)n(-c2cccc(Cl)c2)c(O)c1/C=N/c1ccccn1,-3.5,-1.5,9.9,-0.7,33.4,5.0,
C=C1C(=O)OC2CC3(C)OC3CCC(C)=CC(OC(C)=O)C12 (centres undefined),·,·,-15.2,16.0,·,·,
O=C1NC(=O)N(c2ccccc2)C(=O)/C1=C\C=C\c1ccccc1,-1.0,174.7*,·,4.0,80.9*,·,CHOP UPR conf=63.5*
C[C@]12CC[C@H]3[C@@H](CCC4C[C@H](O)CC[C@@]43C)[C@@H]1CC[C@@H]2O (some centres undefined),·,·,·,·,-8.6,·,
CN1C(=O)/C(=C\c2ccc(Br)s2)C(=O)NC1=S,·,·,-14.0,-3.6,·,·,
CCN(CC)c1ccc(N=Cc2c(O)n(-c3ccc(Cl)cc3)c(=O)[nH]c2=O)cc1,166.9*,31.3,1.1,2.4,47.9,17.9,XBP1 UPR conf=48.3*
CC(Cc1ccc(OCC(=O)O)cc1)NCC(O)c1cccc(Cl)c1 (centres undefined),·,·,·,·,24.2,·,
CCCCCc1nc2c(c(=O)c3ccccc3n2C)c(=O)n1C1CCCCCC1,61.2*,12.2,-4.6,-7.2,102.9*,2.0,XBP1 UPR conf=46.1*
Cc1ccc(N2C(=O)NC(=O)/C(=C/C=C/c3ccco3)C2=O)cc1,-3.9,168.3*,-5.2,-11.0,101.5*,2.0,CHOP UPR conf=119.0*
Cc1cccc(-n2c(/C=C/c3ccc([N+](=O)[O-])o3)nc3ccccc3c2=O)c1,11.9,42.9*,5.9,3.8,-84.7,9.2,CHOP UPR conf=36.9*
SMILES,UPR XBP1 act,CHOP UPR activ,TLR9-MyD88 block,NOD2 RIPK2 PPI,CHOP inhibitor,TLR4 MyD88 comp,others
C=CCOC(=O)N1Cc2ccccc2-n2nncc2C1,·,·,1.1,-1.5,·,·,
CCOc1ccc(N2C(=O)/C(=C/c3ccco3)C(=O)NC2=S)cc1,-4.9,37.5,8.2,-2.3,·,·,
CCOP(=O)(Cc1ccccc1)OCC,1.7,-1.8,-9.0,8.4,·,·,
C=C1C(=O)O[C@@H]2C[C@@H](C)[C@H]3C=CC(=O)[C@]3(O)C[C@@H]12,-3.8,60.5*,6.9,7.0,-20.1,·,CHOP UPR conf=23.8
Cc1cc(N(CCCl)CCCl)ccc1C=Cc1ccncn1,·,·,31.8*,40.3*,·,·,TLR9-MyD88 cf=9.4;BLA counter-1=12.2;TLR9 CHO cytotox=3.2;NOD2-RIPK2 conf=25.9*;BLA counter-2=31.1*
COCCNC(=O)c1ccc(N2CC3CC(C2)c2cccc(=O)n2C3)c([N+](=O)[O-])c1 (centres undefined),-4.5,-1.6,1.4,0.6,-6.7,4.8,
CCc1ccc(N2C(=O)NC(=O)/C(=C\C=C\c3ccco3)C2=O)cc1,-4.3,166.8*,3.7,14.5,108.2*,·,CHOP UPR conf=228.9*
Cc1ccc(O)c(CN2CCN(c3ccccc3)CC2)c1,0.1,0.3,0.9,1.8,60.7,5.7,
O=c1c2ccccc2nc(/C=C/c2ccc([N+](=O)[O-])o2)n1-c1ccc(O)cc1,20.6,93.6*,·,-1.4,-129.0,13.5,CHOP UPR conf=37.4*

# Assay outcomes deposited in PubChem BioAssay by several laboratories.
